Assay results from ChEMBL document CHEMBL5058577, “EUbOPEN Chemogenomics Library 2 (Multiplex)” (2022).

Tested on: U2OS
Assay: Multiplex assay against U2OS
Assay type: toxicity, cell-based
Details: human
Summary of the method: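 Four dyes were applied at seeding to live cells: Hoechst33342, BioTracker Green Microtubule Cytoskeleton Dye, MitoTracker Red and Annexin V Alexa Fluor 680. Imaging after compound addition used a CQ1 microscope at 37°C and 5% CO2. CellPathfinder machine-learning gating then sorted cells into Hoechst high-intensity objects or normal cells, normal cells into healthy, pyknosed or fragmented nuclei, and pyknosed cells into mitotic or apoptotic, with tubulin, mitochondrial-mass and membrane-permeability phenotypes given as per cents of healthy-nucleus cells.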

[1] = 12 h, 1 µM, compound concentration 1 uM, replicate 1
[2] = 12 h, 1 µM, compound concentration 1 uM, replicate 2
[3] = 12 h, 10 µM, compound concentration 10 uM, replicate 1
[4] = 12 h, 10 µM, compound concentration 10 uM, replicate 2
[5] = 24 h, 1 µM, compound concentration 1 uM, replicate 1
[6] = 24 h, 1 µM, compound concentration 1 uM, replicate 2
[7] = 24 h, 10 µM, compound concentration 10 uM, replicate 1
[8] = 24 h, 10 µM, compound concentration 10 uM, replicate 2
[9] = 48 h, 1 µM, compound concentration 1 uM, replicate 1
[10] = 48 h, 1 µM, compound concentration 1 uM, replicate 2
[11] = 48 h, 10 µM, compound concentration 10 uM, replicate 1
[12] = 48 h, 10 µM, compound concentration 10 uM, replicate 2

CN1CCN(c2nc3cc(C(F)(F)F)ccc3n3cccc23)CC1.O=C(O)/C=C\C(=O)O.O=C(O)/C=C\C(=O)O
Population Apoptotic (%) [1]: 77%
Population Fragmented Nuclei (%) [1]: 17%
Population Healthy Nuclei (%) [1]: 75%
Population Hoechst High Intensity Objects (%) [1]: 1%
Population Membrane Permeable-Phenotype (%) [1]: 4%
Population Mitochondria Different-Phenotype (%) [1]: 0%
Population Mitotic Cells (%) [1]: 22%
Population Normal (%) [1]: 98%
Population Pyknosed Nuclei (%) [1]: 6%
Population Tubulin-Different-Phenotype (%) [1]: 1%
Total Cell Count [1]: 266
Population Apoptotic (%) [2]: 100%
Population Fragmented Nuclei (%) [2]: 18%
Population Healthy Nuclei (%) [2]: 73%
Population Hoechst High Intensity Objects (%) [2]: 0%
Population Membrane Permeable-Phenotype (%) [2]: 8%
Population Mitochondria Different-Phenotype (%) [2]: 2%
Population Mitotic Cells (%) [2]: 0%
Population Normal (%) [2]: 99%
Population Pyknosed Nuclei (%) [2]: 8%
Population Tubulin-Different-Phenotype (%) [2]: 3%
Total Cell Count [2]: 111
Population Apoptotic (%) [3]: 66%
Population Fragmented Nuclei (%) [3]: 31%
Population Healthy Nuclei (%) [3]: 53%
Population Hoechst High Intensity Objects (%) [3]: 1%
Population Membrane Permeable-Phenotype (%) [3]: 18%
Population Mitochondria Different-Phenotype (%) [3]: 45%
Population Mitotic Cells (%) [3]: 33%
Population Normal (%) [3]: 98%
Population Pyknosed Nuclei (%) [3]: 15%
Population Tubulin-Different-Phenotype (%) [3]: 19%
Total Cell Count [3]: 218
Population Apoptotic (%) [4]: 88%
Population Fragmented Nuclei (%) [4]: 25%
Population Healthy Nuclei (%) [4]: 68%
Population Hoechst High Intensity Objects (%) [4]: 2%
Population Membrane Permeable-Phenotype (%) [4]: 13%
Population Mitochondria Different-Phenotype (%) [4]: 41%
Population Mitotic Cells (%) [4]: 11%
Population Normal (%) [4]: 97%
Population Pyknosed Nuclei (%) [4]: 6%
Population Tubulin-Different-Phenotype (%) [4]: 21%
Total Cell Count [4]: 135
Population Apoptotic (%) [5]: 85%
Population Fragmented Nuclei (%) [5]: 17%
Population Healthy Nuclei (%) [5]: 73%
Population Hoechst High Intensity Objects (%) [5]: 2%
Population Membrane Permeable-Phenotype (%) [5]: 5%
Population Mitochondria Different-Phenotype (%) [5]: 1%
Population Mitotic Cells (%) [5]: 14%
Population Normal (%) [5]: 97%
Population Pyknosed Nuclei (%) [5]: 9%
Population Tubulin-Different-Phenotype (%) [5]: 3%
Total Cell Count [5]: 300
Population Apoptotic (%) [6]: 92%
Population Fragmented Nuclei (%) [6]: 13%
Population Healthy Nuclei (%) [6]: 77%
Population Hoechst High Intensity Objects (%) [6]: 0%
Population Membrane Permeable-Phenotype (%) [6]: 8%
Population Mitochondria Different-Phenotype (%) [6]: 4%
Population Mitotic Cells (%) [6]: 7%
Population Normal (%) [6]: 99%
Population Tubulin-Different-Phenotype (%) [6]: 4%
Total Cell Count [6]: 136
Population Apoptotic (%) [7]: 76%
Population Fragmented Nuclei (%) [7]: 31%
Population Healthy Nuclei (%) [7]: 57%
Population Hoechst High Intensity Objects (%) [7]: 3%
Population Membrane Permeable-Phenotype (%) [7]: 16%
Population Mitochondria Different-Phenotype (%) [7]: 41%
Population Mitotic Cells (%) [7]: 24%
Population Normal (%) [7]: 96%
Population Pyknosed Nuclei (%) [7]: 10%
Population Tubulin-Different-Phenotype (%) [7]: 14%
Total Cell Count [7]: 244
Population Apoptotic (%) [8]: 78%
Population Fragmented Nuclei (%) [8]: 19%
Population Healthy Nuclei (%) [8]: 71%
Population Membrane Permeable-Phenotype (%) [8]: 17%
Population Mitochondria Different-Phenotype (%) [8]: 36%
Population Mitotic Cells (%) [8]: 21%
Population Pyknosed Nuclei (%) [8]: 9%
Population Tubulin-Different-Phenotype (%) [8]: 16%
Total Cell Count [8]: 156
Population Apoptotic (%) [9]: 87%
Population Fragmented Nuclei (%) [9]: 14%
Population Healthy Nuclei (%) [9]: 77%
Population Hoechst High Intensity Objects (%) [9]: 2%
Population Membrane Permeable-Phenotype (%) [9]: 4%
Population Mitochondria Different-Phenotype (%) [9]: 0%
Population Mitotic Cells (%) [9]: 12%
Population Normal (%) [9]: 97%
Population Pyknosed Nuclei (%) [9]: 7%
Population Tubulin-Different-Phenotype (%) [9]: 2%
Total Cell Count [9]: 447
Population Apoptotic (%) [10]: 85%
Population Fragmented Nuclei (%) [10]: 17%
Population Healthy Nuclei (%) [10]: 75%
Population Hoechst High Intensity Objects (%) [10]: 1%
Population Membrane Permeable-Phenotype (%) [10]: 6%
Population Mitochondria Different-Phenotype (%) [10]: 5%
Population Mitotic Cells (%) [10]: 14%
Population Normal (%) [10]: 98%
Population Tubulin-Different-Phenotype (%) [10]: 3%
Total Cell Count [10]: 187
Population Apoptotic (%) [11]: 78%
Population Fragmented Nuclei (%) [11]: 31%
Population Healthy Nuclei (%) [11]: 52%
Population Hoechst High Intensity Objects (%) [11]: 4%
Population Membrane Permeable-Phenotype (%) [11]: 16%
Population Mitochondria Different-Phenotype (%) [11]: 17%
Population Mitotic Cells (%) [11]: 21%
Population Normal (%) [11]: 95%
Population Pyknosed Nuclei (%) [11]: 16%
Population Tubulin-Different-Phenotype (%) [11]: 12%
Total Cell Count [11]: 299
Population Apoptotic (%) [12]: 81%
Population Fragmented Nuclei (%) [12]: 21%
Population Healthy Nuclei (%) [12]: 67%
Population Hoechst High Intensity Objects (%) [12]: 3%
Population Membrane Permeable-Phenotype (%) [12]: 10%
Population Mitochondria Different-Phenotype (%) [12]: 16%
Population Mitotic Cells (%) [12]: 18%
Population Normal (%) [12]: 96%
Population Pyknosed Nuclei (%) [12]: 11%
Population Tubulin-Different-Phenotype (%) [12]: 9%
Total Cell Count [12]: 202
